Experimental data published in ChEMBL document CHEMBL1124491, “Folate analogues. 31. Synthesis of the reduced derivatives of 11-deazahomofolic acid, 10-methyl-11-deazahomofolic acid, and their evaluation as inhibitors of glycinamide ribonucleotide formyltransferase” (J Med Chem, 1989).

Assays:
Enterococcus faecium = assay: Inhibition of the growth of Streptococcus faecium; type: functional, organism-based
Outline: (§1)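 Bacterial growth inhibition with folate at 1 ng/mL in the medium. Reported as IC50.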

Lacticaseibacillus casei = assay: Inhibition of the growth of Lactobacillus casei; type: functional, organism-based; outline: as §1
MOLT-4 = assay: Inhibition of the growth of MOLT-4 human leukemia cells; type: functional, cell-based
Outline: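 MOLT-4 cells grown in suspension in RPMI 1640 with 10% dialyzed fetal calf serum. 10 nM calcium leucovorin replaced folic acid as the folate source. The result is reported as IC50.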

[1] = target: T1, Trifunctional purine biosynthetic protein adenosine-3 (Mus musculus, UniProt Q64737); assay: Inhibition of the GAR transformylase in L1210
T1 sequence (Q64737 whole entry): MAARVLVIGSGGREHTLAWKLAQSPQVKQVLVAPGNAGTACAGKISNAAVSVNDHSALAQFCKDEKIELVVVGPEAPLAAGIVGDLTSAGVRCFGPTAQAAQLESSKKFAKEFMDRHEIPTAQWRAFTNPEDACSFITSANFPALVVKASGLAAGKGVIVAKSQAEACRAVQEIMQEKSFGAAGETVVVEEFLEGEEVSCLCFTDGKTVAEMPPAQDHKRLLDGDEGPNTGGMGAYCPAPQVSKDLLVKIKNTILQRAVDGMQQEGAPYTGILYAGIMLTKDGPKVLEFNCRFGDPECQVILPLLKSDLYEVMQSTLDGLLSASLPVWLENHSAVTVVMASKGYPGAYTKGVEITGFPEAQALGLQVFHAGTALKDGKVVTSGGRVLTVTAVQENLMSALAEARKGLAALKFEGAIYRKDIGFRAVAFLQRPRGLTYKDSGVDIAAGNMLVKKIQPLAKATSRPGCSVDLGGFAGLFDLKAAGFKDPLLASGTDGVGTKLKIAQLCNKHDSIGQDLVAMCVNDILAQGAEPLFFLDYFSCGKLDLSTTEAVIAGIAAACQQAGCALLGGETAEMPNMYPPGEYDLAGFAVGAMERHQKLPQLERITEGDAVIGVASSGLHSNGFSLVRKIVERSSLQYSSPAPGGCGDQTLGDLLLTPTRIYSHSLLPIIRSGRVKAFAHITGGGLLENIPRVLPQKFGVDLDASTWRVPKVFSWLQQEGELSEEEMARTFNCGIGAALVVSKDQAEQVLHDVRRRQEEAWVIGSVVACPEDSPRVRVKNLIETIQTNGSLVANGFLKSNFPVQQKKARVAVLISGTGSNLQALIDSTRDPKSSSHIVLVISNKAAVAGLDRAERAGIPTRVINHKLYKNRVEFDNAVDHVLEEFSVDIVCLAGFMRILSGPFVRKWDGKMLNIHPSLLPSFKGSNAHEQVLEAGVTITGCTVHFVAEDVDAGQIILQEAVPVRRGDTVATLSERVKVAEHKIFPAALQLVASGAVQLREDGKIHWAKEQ

[2] = target: T2, Trifunctional purine biosynthetic protein adenosine-3 (Homo sapiens, UniProt P22102); assay: Inhibition of the GAR transformylase in MOLT-4 human leukemia cells
T2 sequence (P22102 whole entry): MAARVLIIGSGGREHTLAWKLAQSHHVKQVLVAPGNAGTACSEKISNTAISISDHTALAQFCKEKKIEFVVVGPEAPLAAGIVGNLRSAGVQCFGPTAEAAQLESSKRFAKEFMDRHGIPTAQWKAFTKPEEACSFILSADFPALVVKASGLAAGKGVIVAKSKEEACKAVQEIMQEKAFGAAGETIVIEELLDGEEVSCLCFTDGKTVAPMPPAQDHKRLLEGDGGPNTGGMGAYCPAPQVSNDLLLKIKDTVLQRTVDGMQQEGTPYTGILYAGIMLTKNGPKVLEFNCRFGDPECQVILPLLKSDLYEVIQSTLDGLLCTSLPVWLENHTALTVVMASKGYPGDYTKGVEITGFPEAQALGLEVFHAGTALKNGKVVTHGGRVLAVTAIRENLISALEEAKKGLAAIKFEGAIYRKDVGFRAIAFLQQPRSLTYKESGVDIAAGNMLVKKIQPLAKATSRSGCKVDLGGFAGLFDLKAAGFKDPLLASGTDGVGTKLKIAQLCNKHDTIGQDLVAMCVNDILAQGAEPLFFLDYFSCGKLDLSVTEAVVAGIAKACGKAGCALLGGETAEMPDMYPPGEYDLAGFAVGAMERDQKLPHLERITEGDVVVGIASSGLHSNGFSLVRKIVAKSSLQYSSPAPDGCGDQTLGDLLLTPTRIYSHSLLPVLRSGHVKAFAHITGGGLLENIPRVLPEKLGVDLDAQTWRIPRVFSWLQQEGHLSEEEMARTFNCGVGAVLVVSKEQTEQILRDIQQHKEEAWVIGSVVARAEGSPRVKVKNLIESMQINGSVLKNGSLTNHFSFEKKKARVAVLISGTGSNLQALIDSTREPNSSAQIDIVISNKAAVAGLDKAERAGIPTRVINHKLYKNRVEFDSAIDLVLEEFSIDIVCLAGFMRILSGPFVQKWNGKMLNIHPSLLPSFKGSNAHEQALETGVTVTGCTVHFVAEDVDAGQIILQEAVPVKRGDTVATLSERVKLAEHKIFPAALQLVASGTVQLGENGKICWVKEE

MCF7 = assay: Inhibition of the growth of MCF-7 human breast adenocarcinoma cells; type: functional, cell-based
Outline: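 MCF-7 cells grown as monolayers in RPMI 1640 with 10% dialyzed heat-inactivated fetal calf serum. 10 nM calcium leucovorin replaced folic acid as the folate source. Cells were seeded at 7.5 × 10⁴ cells/mL. The result is reported as IC50.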

[3] = target: T1, Trifunctional purine biosynthetic protein adenosine-3; assay: Inhibition of the GAR formyl transferase in L1210
Outline: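 GAR formyltransferase activity in L1210 cell extract, run at 30 °C in 50 mM Tris-HCl, pH 7.5. Substrates were (6R)-10-formyltetrahydrofolate at 60 μM and glycylamide ribonucleotide at 0.24 mM. The result is reported as IC50.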

CC(CC1=Nc2c(O)nc(N)nc2NC1)Cc1ccc(C(=O)NC(CCC(=O)O)C(=O)O)cc1 (stereo not drawn)
IC50 (Enterococcus faecium): 40 nM
IC50 (Lacticaseibacillus casei): 1700 nM

CC(Cc1ccc(C(=O)NC(CCC(=O)O)C(=O)O)cc1)CC1CNc2nc(N)nc(O)c2N1 (stereo not drawn)
IC50 (Enterococcus faecium): 128 nM
IC50 (Lacticaseibacillus casei): 3800 nM

CC(Cc1ccc(C(=O)NC(CCC(=O)O)C(=O)O)cc1)Cc1cnc2nc(N)nc(O)c2n1 (stereo not drawn)
IC50 (Enterococcus faecium): 250 nM
IC50 (Lacticaseibacillus casei): 4000 nM

Nc1nc2c(c(=O)[nH]1)NC(CCCc1ccc(C(=O)NC(CCC(=O)O)C(=O)O)cc1)CN2 (stereo not drawn)
IC50 (MOLT-4): 3400 nM
IC50 (Enterococcus faecium): 30 nM
IC50 [1]: 0.018 nM
IC50 [2]: 0.014 nM
IC50 (MCF7): 4500 nM
IC50 (Lacticaseibacillus casei): 540 nM

Nc1nc(O)c2nc(CCCc3ccc(C(=O)NC(CCC(=O)O)C(=O)O)cc3)cnc2n1 (stereo not drawn)
IC50 (Enterococcus faecium): 120 nM
IC50 (Lacticaseibacillus casei): 2200 nM
IC50 [3]: > 2500 nM

CN(Cc1cnc2nc(N)nc(N)c2n1)c1ccc(C(=O)N[C@@H](CCC(=O)O)C(=O)O)cc1 [METHOTREXATE]
IC50 (Enterococcus faecium): 0.9 nM
IC50 (Lacticaseibacillus casei): 0.02 nM

Nc1nc(O)c2c(n1)NC[C@H](CCNc1ccc(C(=O)NC(CCC(=O)O)C(=O)O)cc1)N2 (stereo partly drawn) [TETRAHYDROHOMOFOLATE]
IC50 [1]: > 0.02 nM
